CSC inhib: cancer stem cell inhibition. inhibition, % at 7.5 µM. cancer stem cell-like cells viability, luminescence. 300,000 compounds, 1.1% hits; in the data active = inhibition above about 75%; inconclusive = no clear call, values can overlap the other calls; tested in HMLE shEcad cells
T cruzi inh: blocks replication of Trypanosoma cruzi; T. cruzi beta-gal in NIH3T3, luminescence, 90 h; inhibition, % (test concentration not listed); 300,000 compounds, 1.4% hits;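 active = mean inhibition across valid replicates above about 55%, limit read from the data; inconclusive = mean below that limit but half or more replicates reach it; inactive = mean below it, under half of replicates reach it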;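 also: signal also drops with host cell toxicity which is not excluded here; 0% = plate median of DMSO wells and 100% = zero luminescence signal; higher percent means less beta-gal luminescence so fewer parasites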
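Material: NIH/3T3 host cells with β-galactosidase reporter T. cruzi; Input: 5,000 host fibroblasts per well; Medium: DMEM, 2% fetal bovine serum; Compound: 50 nL DMSO compound solution per well; Schedule: 3 h host attachment, then at least 90 h co-culture; Detection: luminescent β-galactosidase signal after 60 min lysis.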
Beta cell apopt: blocks beta cell apoptosis | 300,000 compounds, 0.8% hits | protection from apoptosis, % (concentration not given with the values) | INS-1E cytokine-induced death, ATP luminescence, 48 h; percent of positive-control rescue, neutral wells zero | AID 435005;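 active = Every replicate reaches about 75%, or at least half do and their mean reaches it too, limit read from the data; inconclusive = At least half of replicates reach the limit but their mean does not; inactive = Under half of replicates reach the limit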;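 also: 0% = cytokine-treated negative control wells and 100% = positive control rescue; higher means more ATP so stronger rescue from cytokine killing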
SKKanGAS inh: blocks kanamycin growth of S. pyogenes SKKanGAS strain; BacTiter-Glo, 6 h; inhibition, % at 7.5 µM; 300,000 compounds, 1.3% hits; AID 1662;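 active = mean replicate score, as percent of positive control median, at least 50; inconclusive = mean below 50 but one replicate at or above 50; inactive = mean and every replicate below 50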;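 also: strain carries kanamycin resistance gene driven by streptokinase promoter and grows in 40 µg/ml kanamycin; loss of luminescence reflects streptokinase promoter inhibition or plain growth inhibition; 0% = median of DMSO wells and 100% = positive control at its reference dose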
Mdm2-MdmX inh: disrupts the human Mdm2-MdmX interaction; O15151+Q00987; SaOS-2 split-luciferase Mdm2/MdmX complementation, luminescence; inhibition, % at 8 µM; 330,000 compounds, 3% hits;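 active = inhibition of at least 50% at 8 µM in the primary screen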
Target sequence (O15151 whole entry, looked up): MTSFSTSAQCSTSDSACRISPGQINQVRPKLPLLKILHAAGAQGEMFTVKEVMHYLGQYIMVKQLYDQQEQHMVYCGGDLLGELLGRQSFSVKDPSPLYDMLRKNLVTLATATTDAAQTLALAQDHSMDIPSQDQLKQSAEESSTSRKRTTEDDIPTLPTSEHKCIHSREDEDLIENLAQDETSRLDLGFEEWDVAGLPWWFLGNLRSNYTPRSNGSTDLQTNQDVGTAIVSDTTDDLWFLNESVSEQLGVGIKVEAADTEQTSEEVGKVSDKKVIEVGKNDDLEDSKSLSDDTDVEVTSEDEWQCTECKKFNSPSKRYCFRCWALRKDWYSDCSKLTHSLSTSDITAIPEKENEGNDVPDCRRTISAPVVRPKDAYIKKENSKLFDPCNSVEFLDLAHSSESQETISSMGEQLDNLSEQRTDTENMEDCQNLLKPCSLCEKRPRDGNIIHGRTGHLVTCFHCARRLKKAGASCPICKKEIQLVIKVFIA
Target sequence (Q00987 whole entry, looked up): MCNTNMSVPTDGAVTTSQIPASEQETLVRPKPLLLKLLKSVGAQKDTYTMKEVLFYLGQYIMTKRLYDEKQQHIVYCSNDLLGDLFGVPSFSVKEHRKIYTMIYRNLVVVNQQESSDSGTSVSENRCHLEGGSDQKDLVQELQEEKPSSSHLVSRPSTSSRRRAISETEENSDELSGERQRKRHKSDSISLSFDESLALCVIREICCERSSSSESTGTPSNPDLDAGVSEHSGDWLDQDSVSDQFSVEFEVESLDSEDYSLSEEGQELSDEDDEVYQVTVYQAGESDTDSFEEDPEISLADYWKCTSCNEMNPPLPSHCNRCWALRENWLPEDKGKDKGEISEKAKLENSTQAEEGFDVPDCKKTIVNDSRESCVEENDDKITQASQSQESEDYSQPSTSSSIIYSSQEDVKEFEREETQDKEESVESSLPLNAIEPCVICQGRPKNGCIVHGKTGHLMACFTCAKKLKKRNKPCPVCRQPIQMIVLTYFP
Calb FLC: affects C. albicans growth with fluconazole | C. albicans CaCi-2 (fluconazole-resistant clinical isolate) + fluconazole, Alamar Blue growth, 48 h | AID 1979 | growth inhibition, % (test concentration not listed) | 300,000 compounds, 0.57% hits;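 active = growth inhibition above about 58% in most replicates, limit read from the data, passing the limit was not always enough; inconclusive = exactly half the replicates above a set limit; inactive = most replicates below a set limit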;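 also: all wells also contain fluconazole at 8 µg/ml as a sub-toxic cotreatment; 0% = median of DMSO wells and 100% = median of geldanamycin control wells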
Mdm2-MdmX conf: confirmation of human Mdm2/MdmX interaction inhibitors. shares compounds with Mdm2-MdmX inh. Mdm2-MdmX binding, luminescent assay. inhibition, % at 8 µM. 10,000 compounds, 55% hits. AID 489028; in the data active = inhibition above about 40%
Full FLuc ctr: full-length luciferase inhibition in Mdm2/MdmX counter-screen; shares compounds with Mdm2-MdmX inh; SaOS-2 full-length luciferase counterscreen, luminescence; inhibition, % at 8 µM; 6,200 compounds, 77% hits;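 active = mean inhibition at 8 µM reaching about 37%, which flags the compound as non-specific, limit read from the data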;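 also: p53-null SaOS-2 cells with luciferase driven by a doxycycline-inducible promoter; compound on cells about two nights before reading with doxycycline added after day one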
* = called active by the depositor; ? = inconclusive; . = no result given. Compounds with a hit are over-represented: about 5.7% of the library has one in this group of screens.

SMILES | CSC inhib | T cruzi inh | Beta cell apopt | SKKanGAS inh | Mdm2-MdmX inh | Calb FLC | Mdm2-MdmX conf | Full FLuc ctr
Oc1ccc(/C=N/NC(=S)NC2CC3CCC2C3)cc1 (configuration not stated) | 19 | 1 | 10 | -2 | -1 | -6 | . | .
Nc1ccc2nn(-c3cccc4ccccc34)nc2c1 | -8 | 6 | 75* | 4 | 53* | 2 | -1 | .
O=C(Nc1nnc(-c2ccccc2SCc2ccccc2F)s1)Nc1ccccc1F | 9 | -3 | 25 | -8 | 79* | -5 | 66* | 101*
COC(=O)c1ccc(COc2ccc(-c3nnn(CC(N)=O)n3)cc2)cc1 | 8 | -2 | -1 | -7 | 56* | -2 | 11 | .
O=C(NCCS(=O)(=O)N1CCN(c2ccccc2)CC1)C1CC1 | 1 | -10 | 5 | -9 | 26 | -7 | . | .
COc1cc(OC)cc(C(=O)Oc2c(CN3CCOCC3)cc(Cl)c3cccnc23)c1 | 33 | 49 | 47 | 7 | 50* | 113* | 45* | 34
Cc1cccc(OCC(=O)NC(C)C(=O)N/N=C/c2c(OCc3ccccc3)ccc3ccccc23)c1 (configuration not stated) | . | -62 | 5 | 23 | 76* | 13 | 36 | 69*
COc1ccc(OCC(=O)NCCc2c[nH]c3ccccc23)cc1 | 16 | 0 | -3 | -10 | 7 | 32 | . | .
COc1ccc(C(=O)NCC(=O)NCc2ccncc2)cc1 | -6 | . | -5 | . | 4 | . | . | .
COC(=O)N1C(=O)[C@@](c2ccccc2)(C(C)C)N1C(=O)OC | 16 | -12 | 0 | 7 | 55* | 1 | 31 | .
COc1ccc(Nc2sc(C(=O)c3ccc(Cl)cc3)c(N)c2C(=O)Nc2ccccc2OC)cc1 | 2 | -2 | -10 | 12 | 11 | 12 | . | .
CCOc1cc(C(=O)NC2CCCCCCC2)cc(OCC)c1OCC | -7 | 10 | 1 | -4 | 17 | -2 | . | .
Cc1cc(Br)ccc1NC(=O)C1CCN(C(=O)c2ccco2)CC1 | -2 | -11 | . | -9 | -1 | -3 | . | .
Cc1cccc(NC(=O)CSc2nnc(C)c(C)n2)c1 | -2 | 10 | -3 | 1 | 11 | -3 | . | .
COC1=CC(=O)c2ccccc2C1=O | . | . | . | . | 51* | . | 11 | .
CCOC(=O)N/N=C/c1ccccc1OCc1ccc(Cl)cc1 | . | 12 | . | 1 | -20 | -4 | . | .
COC(=O)c1ccccc1NC(=O)CSc1nncn1-c1ccccn1 | -5 | -1 | 2 | 5 | 8 | -9 | . | .
Cc1cccc(C(=O)OC(C)C(=O)NCC2CCCCC2)c1O (configuration not stated) | . | . | . | . | 14 | . | . | .
C=C1C(C(=O)Nc2ccc(OC)cc2)C1C(=O)Nc1ccc(OC)cc1 (configuration not stated) | -7 | -7 | -6 | -4 | 72* | 0 | 25 | .
CCCCN(C)CC(O)Cn1cc(/C=C/C(=O)c2ccc(OCC)cc2)c2ccccc21 (configuration not stated) | 99* | 59* | 9 | 5 | 69* | 2 | 19 | .
COc1ccc(Br)cc1/C=C/c1ccc2cccc(O)c2n1 | 28 | 44 | 20 | 100* | 51* | -6 | 38 | .
Nc1ccc(C(=O)NC23CC4CC(CC(C4)C2)C3)cc1 | -20 | 8 | 4 | 4 | 24 | -34 | . | .
CCN(CC)S(=O)(=O)c1ccc2oc(SCC(=O)Nc3cc(C)on3)nc2c1 | 41 | 60* | 64 | 2 | 55* | 21 | 57* | 52*
Cc1ccc(OCC(=O)O/N=C(\N)Cc2cccs2)cc1C | -1 | 2 | -5 | 12 | -18 | -17 | . | .
COC(=O)c1ccc(COc2ccc(-c3nnn(CC(=O)NC(C)(C)C)n3)cc2)cc1 | -3 | -5 | 5 | -11 | 49 | 2 | . | .
SMILES | CSC inhib | T cruzi inh | Beta cell apopt | SKKanGAS inh | Mdm2-MdmX inh | Calb FLC | Mdm2-MdmX conf | Full FLuc ctr
O=C(N/N=C/c1ccc(O)c2ncccc12)c1cccc(Br)c1 | -1 | 60* | 109* | 15 | 87* | 116* | 55* | 32
C/C(=N\NC(=O)c1cc(C)nc2ccccc12)c1ccccn1 | 96* | . | 104* | . | 76* | . | 67* | 36*
O=C(CCc1nc2ccccc2c(=O)[nH]1)Nc1cc(C(F)(F)F)ccc1N1CCCC1 | -6 | . | -4 | . | 18 | . | . | .
CC(C)CN=C(NS(=O)(=O)c1ccccc1)C(Cl)(Cl)Cl | 147* | 15 | 1 | -4 | 88* | -2 | 81* | 36
CCCc1nnc(NC(=O)CCS(=O)(=O)Cc2ccccc2)s1 | -9 | -9 | -21 | -1 | 57* | ? | 7 | .
CCN(C(=O)COC(=O)CCc1ccc(OC)cc1)c1c(N)n(Cc2ccccc2)c(=O)[nH]c1=O | . | . | . | . | 23 | . | . | .
CC(=O)Nc1sc(N/N=C\c2ccccc2Cl)nc1-c1cccs1 | -7 | -8 | 1 | 11 | 51* | -8 | 61* | 96*
COc1cc2c(c(OC)c1OC)-c1ccc(N(C)CC(OC)OC)c(=O)cc1[C@@H](NC(C)=O)CC2 | 75* | 18 | 30 | 2 | 68* | -5 | 63* | 132*
O=C(Nc1ccc(-c2csc(Nc3ccc(Cl)cc3)n2)cc1)c1cc([N+](=O)[O-])cc(C(F)(F)F)c1 | 149* | 23 | -2 | 75* | 71* | -3 | 11 | .
CCc1ccc(NC(=O)c2ccc(NC3=NC4CS(=O)(=O)CC4S3)cc2)cc1 (configuration not stated) | -2 | -12 | 2 | -4 | 21 | -14 | . | .
COc1ccc(Cc2nnc(N/N=C/c3ccc(O)cc3O)[nH]c2=O)cc1OC | 91* | -14 | 36 | -2 | 56* | -3 | 44* | 50*
CCN(CC)CCSc1nnc2c3cc(F)ccc3n(Cc3ccccc3)c2n1 | 44 | 44 | 2 | 3 | 18 | -2 | . | .
O=c1cc(CN2CCN(c3ccc(F)cc3)CC2)c2cc3c(cc2o1)CCCC3 | -18 | -5 | 16 | -4 | 68* | 7 | 1 | .

High-throughput results deposited in PubChem BioAssay by several laboratories.
